# In ChEMBL document CHEMBL1629529, “Design, synthesis, and evaluation of diarylpyridines and diarylanilines as potent non-nucleoside HIV-1 reverse transcriptase inhibitors” (J Med Chem, 2010):
# Legend:
# [1] = test system: Human immunodeficiency virus 1; experiment: Antiviral activity against HIV1; assay type: functional, organism-based
# [2] = test system: Human immunodeficiency virus 1; experiment: Antiviral activity against HIV1 NL4-3 infected in human TZM-bl cells after 2 days by luciferase reporter gene assay
# [3] = test system: MT2; experiment: (§1) Cytotoxicity in human MT2 cells after 4 day by XTT assay; assay type: cell-based; details: mt2, 96 h
# In short: (§2)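 MT-2 cells (5 · 10^5/mL) were mixed with an equal volume of graded compound concentrations and incubated 4 days at 37 °C. XTT solution (1 mg/mL) containing 0.02 μM phenazine methosulphate was then added. After 4 h, absorbance at 450 nm was read.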
# [4] = test system: Human immunodeficiency virus 1; experiment: Antiviral activity against HIV1 3B infected in human MT2 cells assessed as reduction in p24 antigen level after 4 days by ELISA; assay type: functional, organism-based
# In short: (§3)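 MT-2 cells (10^4/well) were infected with 100 TCID50 virus in RPMI 1640 with 10% FBS, with or without graded compound concentrations, overnight. Supernatant was then replaced with compound-free medium. On day 4 post-infection, supernatant was mixed 1:1 with 5% Triton X-100 and p24 antigen was quantified by ELISA. Percent inhibition was converted to EC50 with CalcuSyn. Tested at least in triplicate.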
# [5] = Cytotoxicity in human TZM-bl cells after 4 day by XTT assay; assay type: cell-based; details: 96 h
# [6] = test system: Human immunodeficiency virus 1; experiment: Antiviral activity against multidrug resistant HIV1 RTMDR containing reverse transcriptase L74V, M41L, V106A and T215Y mutant infected in human TZM-bl cells after 2 days by luciferase reporter gene assay; details: Human immunodeficiency virus 1, RTMDR, 48 h
# [7] = test system: Human immunodeficiency virus 1; experiment: Antiviral activity against multidrug resistant HIV1 A17 containing reverse transcripatseK103N and Y181C mutation infected in human MT2 cells assessed as reduction in p24 antigen level after 4 days by ELISA; assay type: functional, organism-based; details: Human immunodeficiency virus 1, A17, MT2, 96 h; in short: as §3
# [8] = test system: Human immunodeficiency virus 1; experiment: Resistance index, ratio of EC50 for multidrug resistant HIV1 RTMDR to EC50 for wild type HIV1 NL4-3; assay type: functional
# [9] = test system: Human immunodeficiency virus 1; experiment: Resistance index, ratio of EC50 for multidrug resistant HIV1 A17 to EC50 for wild type HIV1 3B; assay type: functional
# [10] = Selectivity index, ratio of CC50 for human TZM-bl cells to EC50 for HIV1 NL4-3; assay type: toxicity, cell-based; details: for Ratio CC50/EC50: tzm-bl
# [11] = Selectivity index, ratio of CC50 for human MT2 cells to EC50 for HIV1 3B; assay type: toxicity, cell-based; details: for Ratio CC50/EC50: mt2
# In short: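 SI = CC50/EC50 (p24 ELISA). XTT (1 mg/mL) containing 0.02 μM PMS was added for 4 h, then absorbance was read at 450 nm. CC50 was calculated with CalcuSyn.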
# [12] = as §1; assay type: cell-based; details: MT2 cells; in short: as §2
# [13] = test system: Human immunodeficiency virus 1; experiment: Antiviral activity against multidrug resistant HIV1 RTMDR containing reverse transcriptase L74V, M41L, V106A and T215Y mutant infected in human TZM-bl cells after 4 days by luciferase reporter gene assay; assay type: functional, organism-based; details: Human immunodeficiency virus 1, RTMDR, 96 h
# [14] = Human immunodeficiency virus 1, NL4-3, TZM-bl, 48 h, read-out: EC50
# [15] = Human immunodeficiency virus 1, 3B, MT2, 96 h, read-out: EC50
EC50 [1],EC50 ([4]; mt2),SMILES,"EC50 [2, 14]",CC50 [3],"EC50 [4, 15]",CC50 [5],EC50 [6],EC50 [7],Ratio EC50 [8],Ratio EC50 [9],Ratio CC50/EC50 [10],Ratio CC50/EC50 [11],EC50 ([2]; tzm-bl),CC50 at 96 h [12],EC50 [13],"selectivity ratio ([11]; MT2 cells, read-out: Ratio CC50/EC50)","selectivity ratio ([10]; TZM-bl cells, read-out: Ratio CC50/EC50)"
3 nM,–,Cc1cc(C#N)cc(C)c1Oc1cc(Nc2ccc(C#N)cc2)c(N)cc1[N+](=O)[O-],–,–,–,–,–,–,–,–,–,–,–,–,–,–,–
–,–,CC(=O)/C=C/c1cc(C)c(Oc2cc(Nc3ccc(C#N)cc3)c(N)cc2[N+](=O)[O-])c(C)c1,6.33 nM,22600 nM,47 nM,5880 nM,–,–,–,–,–,–,–,–,–,–,–
–,–,Cc1cc(Br)cc(C)c1Oc1ccc(N)c(Nc2ccc(C#N)cc2)n1,7.29 nM,9610 nM,33 nM,15500 nM,6.8 nM,3490 nM,0.93,106,2132,291,–,–,–,–,–
–,–,Cc1cc(Br)cc(C)c1Oc1ccc([N+](=O)[O-])c(Nc2ccc(C#N)cc2)n1,50.2 nM,65100 nM,45 nM,> 45700 nM,77.6 nM,> 10000 nM,1.55,>222,> 909,1447,–,–,–,–,–
–,–,C=CCc1cc(C)c(Oc2ccc([N+](=O)[O-])c(Nc3ccc(C#N)cc3)n2)c(C)c1,–,–,1340 nM,–,–,–,–,–,–,27.37,Not Active,39700 nM,–,–,–
–,–,C=CCc1cc(C)c(Oc2ccc(N)c(Nc3ccc(C#N)cc3)n2)c(C)c1,6.89 nM,14000 nM,67 nM,8460 nM,–,> 10000 nM,2.23,> 149,1228,209,–,–,15.4 nM,–,–
–,Not Active,Cc1cc(C#CC2CC2)cc(C)c1Oc1ccc([N+](=O)[O-])c(Nc2ccc(C#N)cc2)n1,> 47200 nM,–,–,–,–,–,–,–,–,–,–,–,–,–,–
–,–,Cc1cc(C#CC2CC2)cc(C)c1Oc1ccc(N)c(Nc2ccc(C#N)cc2)n1,91.2 nM,5710 nM,410 nM,7450 nM,–,> 10000 nM,1.34,> 24,82,14,–,–,121 nM,–,–
–,–,Cc1cc(C(O)C[N+](=O)[O-])cc(C)c1Oc1ccc([N+](=O)[O-])c(Nc2ccc(C#N)cc2)n1 (stereo not drawn),308 nM,27100 nM,1710 nM,> 44500 nM,–,–,–,–,> 145,16,–,–,–,–,–
–,–,Cc1cc(C(O)C[N+](=O)[O-])cc(C)c1Oc1ccc(N)c(Nc2ccc(C#N)cc2)n1.Cl (stereo not drawn),10.1 nM,20600 nM,68 nM,7020 nM,–,–,–,–,695,303,–,–,–,–,–
–,–,Cc1cc(/C=C/C(=O)O)cc(C)c1Oc1ccc([N+](=O)[O-])c(Nc2ccc(C#N)cc2)n1,14900 nM,34800 nM,8120 nM,27800 nM,–,–,–,–,–,–,–,–,–,–,–
–,–,Cc1cc(/C=C/C(=O)O)cc(C)c1Oc1ccc(N)c(Nc2ccc(C#N)cc2)n1,600 nM,15700 nM,630 nM,18000 nM,–,–,–,–,–,–,–,–,–,–,–
–,–,CC(=O)/C=C/c1cc(C)c(Oc2ccc([N+](=O)[O-])c(Nc3ccc(C#N)cc3)n2)c(C)c1,24.4 nM,> 47900 nM,608 nM,> 46700 nM,–,–,–,–,–,–,–,–,–,–,–
–,–,CC(=O)CCc1cc(C)c(Oc2ccc(N)c(Nc3ccc(C#N)cc3)n2)c(C)c1,1.95 nM,18400 nM,55 nM,9250 nM,–,730 nM,1.64,13,4744,–,–,–,3.2 nM,1840,–
–,–,Cc1cc(/C=C/C#N)cc(C)c1Oc1ccc([N+](=O)[O-])c(Nc2ccc(C#N)cc2)n1,8 nM,> 100000 nM,49 nM,> 48700 nM,–,> 10000 nM,1.85,> 204,> 6082,> 2041,–,–,14.8 nM,–,–
–,–,Cc1cc(/C=C/C#N)cc(C)c1Oc1ccc(N)c(Nc2ccc(C#N)cc2)n1,0.71 nM,5630 nM,< 14 nM,9750 nM,–,200 nM,0.83,14,13732,> 402,–,–,0.59 nM,–,–
–,–,Cc1cc(/C=C/C#N)cc(C)c1Oc1ccc([N+](=O)[O-])c(Nc2ccc(C#N)cc2)c1,10.4 nM,> 100000 nM,37 nM,> 48800 nM,17 nM,> 10000 nM,1.63,>270,–,> 2702,–,–,–,–,4690
–,–,Cc1cc(/C=C/C#N)cc(C)c1Oc1ccc(N)c(Nc2ccc(C#N)cc2)c1,0.55 nM,8830 nM,< 14 nM,25000 nM,1.79 nM,600 nM,3.25,43,45455,> 631,–,–,–,–,–
–,–,CC(=O)/C=C/c1cc(C)c(Oc2cc(Nc3ccc(C#N)cc3)c([N+](=O)[O-])cc2[N+](=O)[O-])c(C)c1,146 nM,> 100000 nM,350 nM,24400 nM,–,–,–,–,167,> 286,–,–,–,–,–
–,–,Cc1cc(/C=C/C#N)cc(C)c1Oc1cc(Nc2ccc(C#N)cc2)c([N+](=O)[O-])cc1[N+](=O)[O-],97.1 nM,21700 nM,370 nM,> 44000 nM,–,–,–,–,> 453,59.35,–,–,–,–,–
–,–,Cc1cc(/C=C/C#N)cc(C)c1Oc1cc(Nc2ccc(C#N)cc2)c(N)cc1[N+](=O)[O-],0.38 nM,88200 nM,< 14 nM,> 47100 nM,–,95 nM,2.29,6.79,> 123842,> 6298,–,–,0.87 nM,–,–
–,–,Cc1cc(/C=C/C#N)cc(C)c1Oc1cc(Nc2ccc(C#N)cc2)c(N)cc1N,4.3 nM,18900 nM,< 14 nM,14400 nM,–,3050 nM,0.47,128,3356,> 1353,–,–,2 nM,–,–
–,–,C#Cc1cc(C)c(Oc2ccc([N+](=O)[O-])c(Nc3ccc(C#N)cc3)n2)c(C)c1,–,–,–,–,–,> 10000 nM,1.94,> 40,–,–,–,–,215 nM,–,–
–,–,C#Cc1cc(C)c(Oc2ccc(N)c(Nc3ccc(C#N)cc3)n2)c(C)c1,–,–,–,–,–,1430 nM,1.34,34,–,–,–,–,9 nM,–,–
–,–,Cc1cc(I)cc(C)c1Oc1ccc(N)c(Nc2ccc(C#N)cc2)n1,–,–,–,–,–,1930 nM,0.67,36,–,–,–,–,–,–,–
–,–,Cc1cc(C#N)cc(C)c1Oc1ccc(N)c(Nc2ccc(C#N)cc2)n1,–,> 100000 nM,15 nM,–,–,390 nM,1.41,26,13206,> 6667,–,–,–,–,–
–,–,Cc1cc(I)cc(C)c1Oc1ccc([N+](=O)[O-])c(Nc2ccc(C#N)cc2)n1,–,–,–,–,–,> 10000 nM,1.55,>127,–,–,–,–,–,–,–
–,–,Cc1cc(C#N)cc(C)c1Oc1nc(Nc2ccc(C#N)cc2)nc(N)c1Br [ETRAVIRINE],–,50700 nM,41 nM,8960 nM,–,330 nM,–,–,–,–,–,–,1 nM,–,–
